Laboratory results taken from ChEMBL document CHEMBL1629577, “Activity of T-705 in a hamster model of yellow fever virus infection in comparison with that of a chemically related compound, T-1106” (Antimicrob Agents Chemother, 2009).
Calls of active or inactive are those of the source. The calls are words filed in the database; no cut-off is given here.

How the values were obtained:
[1] = test system: Yellow fever virus; assay: Antiviral activity against 10^2 CCID50 Yellow fever virus Jimenez infected in syrian golden hamster assessed as serum ALT level in non surviving animals at 400 mg/kg/day, po administered 5 days post viral infection; type: functional
[2] = test system: Yellow fever virus; assay: Antiviral activity against 10^2 CCID50 Yellow fever virus Jimenez infected in syrian golden hamster assessed as survival of animal at 400 mg/kg/day, po administered twice daily for 8 days started 1 day post viral infection; type: functional, organism-based
[3] = test system: Yellow fever virus; assay: Antiviral activity against 10^2 CCID50 Yellow fever virus Jimenez infected in syrian golden hamster assessed as survival of animal at 400 mg/kg/day, po administered twice daily for 8 days started 2 day post viral infection; type: functional, organism-based
[4] = test system: Yellow fever virus; assay: Antiviral activity against Yellow fever virus 17D infected in African green monkey Vero cells assessed as inhibition of virus induced cytopathic effect by microscopic analysis; type: functional, cell-based
[5] = test system: Yellow fever virus; assay: Antiviral activity against Yellow fever virus 17D infected in African green monkey Vero cells assessed as reduction in virus yield; type: functional
How it was run: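 Virus yield reduction in Vero cells infected with YFV 17D after compound exposure, with progeny virus titred by CCID50. The EC90 was averaged over separate experiments.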

[6] = test system: Yellow fever virus; assay: Antiviral activity against 10^2 CCID50 Yellow fever virus Jimenez infected in syrian golden hamster assessed as serum ALT level at 100 mg/kg/day, po administered twice daily for 8 days started 4 hrs prior to viral infection; type: functional
[7] = test system: Yellow fever virus; assay: Antiviral activity against 10^2 CCID50 Yellow fever virus Jimenez infected in syrian golden hamster assessed as serum AST level at 32 mg/kg/day, po administered twice daily for 8 days started 4 hrs prior to viral infection; type: functional, organism-based
[8] = test system: Yellow fever virus; assay: Antiviral activity against 10^2 CCID50 Yellow fever virus Jimenez infected in syrian golden hamster assessed as mean day of death […] at 400 mg/kg/day, po administered twice daily for 8 days started 4 hrs prior to viral infection relative to control; type: functional
[9] = test system: Yellow fever virus; assay: Antiviral activity against 10^2 CCID50 Yellow fever virus Jimenez infected in syrian golden hamster assessed as mean day of death […] at 100 mg/kg/day, po administered twice daily for 8 days started 4 hrs prior to viral infection relative to control; type: functional
[10] = test system: Yellow fever virus; assay: Antiviral activity against 10^2 CCID50 Yellow fever virus Jimenez infected in syrian golden hamster assessed as survival of animal at 400 mg/kg/day, po administered twice daily for 8 days started 4 hrs prior to viral infection; type: functional, organism-based
[11] = test system: Yellow fever virus; assay: Antiviral activity against 10^2 CCID50 Yellow fever virus Jimenez infected in syrian golden hamster assessed as serum ALT level at 400 mg/kg/day, po administered daily for days started 3 day post viral challenge; type: functional
[12] = test system: Yellow fever virus; assay: Antiviral activity against 10^2 CCID50 Yellow fever virus Jimenez infected in syrian golden hamster assessed as serum AST level at 400 mg/kg/day, po administered daily for days started 4 day post viral challenge; type: functional
[13] = test system: Yellow fever virus; assay: Antiviral activity against 10^2 CCID50 Yellow fever virus Jimenez infected in syrian golden hamster assessed as serum ALT level in surviving animals at 400 mg/kg/day, po administered 4 days post viral infection; type: functional
[14] = test system: Yellow fever virus; assay: Antiviral activity against 10^2 CCID50 Yellow fever virus Jimenez infected in syrian golden hamster assessed as serum ALT level in surviving animals at 400 mg/kg/day, po administered 5 days post viral infection; type: functional

Question: Which results are given for `NC(=O)c1nc(F)cnc1O` [FAVIPIRAVIR]?
Answer: Activity [1]: 332 IU/L; Activity [2]: Active; Activity [3]: Active; EC50 [4]: 180 µM; EC90 [5]: 330 µM; Activity [6]: 157 IU/L; Activity [7]: inactive; Time [8]: 6 days; Time [9]: 7.1 days; Activity [10]: Active; Activity [11]: 139 IU/L; Activity [12]: 131 IU/L; Activity [13]: 77 IU/L; Activity [14]: 64 IU/L
